The record followed here is ChEMBL document CHEMBL4811250, “Discovery and Optimization of 2H-1λ2-Pyridin-2-one Inhibitors of Mutant Isocitrate Dehydrogenase 1 for the Treatment of Cancer” (J Med Chem, 2021).

In series [1] the target is Isocitrate dehydrogenase [NADP] cytoplasmic (Homo sapiens, UniProt O75874, R132C). Nature of the series: Inhibition of IDH1 R132C mutant (unknown origin) assessed as reduction in NADPH consumption using alpha-KG as substrate incubated for 5 mins by diaphorase/resazurin-coupled system. Background: Resazurin is reduced to fluorescent resorufin, in cell work by metabolically active cells.

A short description of series [2]: Permeability of compound at pH 7.4 by PAMPA assay. The class given is ADME. Conditions: read-out: permeability. Summed up:
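Stirring double-sink PAMPA using a lipid/dodecane membrane tuned for GI passive permeability, pH 7.4 on donor and acceptor sides. Compound at 0.05 mM (0.5% DMSO), 30 min permeation at room temperature with donor stirring. Donor and acceptor concentrations read by UV plate reader.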

Series [3] in a line: Kinetic solubility of the compound in pH 7.4 phosphate buffer measured after 6 hrs by UV spectroscopy. As to conditions: read-out: Kinetic_solubility. The format is physicochemical.
Series [4] in a line: Metabolic stability in rat liver microsomes assessed as half life incubated for 15 mins by high resolution LC/MS analysis. The class given is ADME, Microsome. As to conditions: 0.25 h. The method, boiled down: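 Rat liver microsomes (0.5 mg/mL protein) with 1.0 μM compound and NADPH regenerating system in 100 mM phosphate pH 7.4, 15 min at 37 °C. Quenched with acetonitrile containing albendazole internal standard. Percent remaining measured by high-resolution LC/MS.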
In general terms: Liver microsomes are vesicles of endoplasmic reticulum, rich in cytochrome P450 enzymes.

Series [5] relates to Isocitrate dehydrogenase [NADP] cytoplasmic (Homo sapiens), O75874 [R132H]. The experiment in a line: Inhibition of IDH1 R132H mutant (unknown origin) expressed in human U87 cells assessed as R-2-hydroxyglutarate production at 100 nM after 48 hrs by LC-MS analysis. The class given is cell-based. Set-up: scale not given: the % may be the effect or the level left. The method, boiled down:
(§1)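 U87-R132H cells (8000/well, DMEM high glucose, 10% FBS) were seeded, cultured overnight at 37 °C and 5% CO2, then given compound or DMSO. After 48 h, 2-HG secreted into the medium was measured by RapidFire LC-MS. Cell viability was checked by CellTiter-Glo.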

For series [6] the test system is unchanged. The experiment in a line: Inhibition of IDH1 R132H mutant (unknown origin) expressed in human U87 cells assessed as R-2-hydroxyglutarate production at 500 nM after 48 hrs by LC-MS analysis. The class given is cell-based. Set-up: scale not given: the % may be the effect or the level left. Summed up:
as §1

Series [7] deals with Isocitrate dehydrogenase [NADP] cytoplasmic (Homo sapiens, UniProt O75874, R132H). Nature of the series: Inhibition of IDH1 R132H mutant (unknown origin) assessed as reduction in NADPH consumption using alpha-KG as substrate incubated for 5 mins by diaphorase/resazurin-coupled system.
Series [8] has as its system Isocitrate dehydrogenase [NADP] cytoplasmic (Homo sapiens), O75874 [R132C]. Nature of the series: Inhibition of IDH1 R132C mutant (unknown origin) assessed as reduction in NADPH consumption using alpha-KG as substrate at 38 uM incubated for 5 mins by diaphorase/resazurin-coupled system relative to control.
The test system of series [9] is Isocitrate dehydrogenase [NADP] cytoplasmic (Homo sapiens), O75874 [R132H]. The experiment in a line: Inhibition of IDH1 R132H mutant (unknown origin) assessed as reduction in NADPH consumption using alpha-KG as substrate at 38 uM incubated for 5 mins by diaphorase/resazurin-coupled system relative to control.

Each structure is given as a SMILES string. Converted amounts (≈) assume the structure as drawn.

Isocitrate dehydrogenase [NADP] cytoplasmic (Homo sapiens), O75874 [R132C], sequence (O75874 whole entry R132C): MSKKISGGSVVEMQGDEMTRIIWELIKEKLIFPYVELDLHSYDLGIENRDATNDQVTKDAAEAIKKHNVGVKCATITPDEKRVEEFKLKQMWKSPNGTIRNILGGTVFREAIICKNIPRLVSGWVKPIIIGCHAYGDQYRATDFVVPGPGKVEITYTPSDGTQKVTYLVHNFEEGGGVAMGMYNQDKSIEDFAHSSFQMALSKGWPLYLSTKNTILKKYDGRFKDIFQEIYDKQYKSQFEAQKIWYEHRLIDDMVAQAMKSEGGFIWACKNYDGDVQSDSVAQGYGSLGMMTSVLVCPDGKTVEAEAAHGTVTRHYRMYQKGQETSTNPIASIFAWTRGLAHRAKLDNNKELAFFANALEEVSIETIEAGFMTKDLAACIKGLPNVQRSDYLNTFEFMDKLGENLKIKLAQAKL
Isocitrate dehydrogenase [NADP] cytoplasmic (Homo sapiens), O75874 [R132H], sequence (O75874 whole entry R132H): as the sequence (O75874 whole entry R132C) above, with C132H counted along it
Isocitrate dehydrogenase [NADP] cytoplasmic (Homo sapiens, UniProt O75874, R132H), sequence (O75874 2-414 R132H limits assumed): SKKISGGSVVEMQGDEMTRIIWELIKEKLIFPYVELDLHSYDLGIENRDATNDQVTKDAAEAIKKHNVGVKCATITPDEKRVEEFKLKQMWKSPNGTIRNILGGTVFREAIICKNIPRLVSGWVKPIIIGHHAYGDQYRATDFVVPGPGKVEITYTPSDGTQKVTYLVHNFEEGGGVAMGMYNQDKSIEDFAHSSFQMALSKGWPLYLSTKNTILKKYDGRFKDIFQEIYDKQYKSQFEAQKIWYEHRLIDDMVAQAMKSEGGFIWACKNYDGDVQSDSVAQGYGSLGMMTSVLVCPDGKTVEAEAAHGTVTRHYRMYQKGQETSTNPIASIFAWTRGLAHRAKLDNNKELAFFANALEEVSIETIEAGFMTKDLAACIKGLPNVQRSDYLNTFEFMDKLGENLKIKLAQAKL
Isocitrate dehydrogenase [NADP] cytoplasmic (Homo sapiens, UniProt O75874, R132C), sequence (O75874 2-414 R132C limits assumed): as the sequence (O75874 2-414 R132H limits assumed) above, with H131C counted along it

A word on the IC50: it is the point on the concentration scale where inhibition reaches its midpoint. Regarding `CCc1cccc(CC)c1-n1c(C=C(C)C)c(C(=O)N2CCNCC2C)cc(-c2nc(-c3ccc(Cl)cc3)cs2)c1=O` (stereo not given), the results for the IC50 in [1] and in [7] were 53 nM and 39 nM, respectively. Moreover, the Papp in [2] was determined as 40 ×10⁻⁶ cm/s. Also, the solubility kinetic at 6 h in series [3] was < 1 µg/mL. In addition, the t1/2 in series [4] is recorded as 17 min. Also, the values for the Activity in series [5] and in [6] were 14% and 11%, respectively.
For the compound `CCc1cccc(CC)c1-n1c(C=C(C)C)c(C(=O)N2CCNC(C)C2)cc(-c2nc(-c3ccc(Cl)cc3)cs2)c1=O` (stereo not given), the IC50 turned out to be 46 nM in [1] and 44 nM in series [7]. Further, the Activity was determined as 11% in [5] and 8% in series [6].
Broadly, the inhibition is the change of the read-out against control, counted positive when it falls. As for `CCc1cccc(CC)c1-n1c(CC2CC2)c(C(=O)N2CCNCC2)cc(-c2nc(-c3ccc(Cl)cc3)cs2)c1=O`, the inhibition in [8] was found to be 96%; in series [9] it was 107%. Moreover, the IC50 in [1] worked out at 49 nM; in series [7], 55 nM. Further, in series [2], the Papp was determined as 43 ×10⁻⁶ cm/s. Moreover, the solubility kinetic at 6 h in series [3] is < 1 µg/mL. Besides, the t1/2 in [4] came out at 17 min.
With `CCc1cccc(CC)c1-n1c(C=C(C)C)c(C(=O)N2CCNC3(CC3)C2)cc(-c2nc(-c3ccc(Cl)cc3)cs2)c1=O`, the IC50 in [1] came to 48 nM; in series [7] it was 78 nM. Further, the Papp in [2] worked out at 48 ×10⁻⁶ cm/s. Also, in series [3], the solubility kinetic at 6 h is < 1 µg/mL. Further, the t1/2 in series [4] is reported as 12 min. Besides, the Activity in [5] was found to be 17%; in [6], 14%.
Take `CCc1cccc(CC)c1-n1c(C=C(C)C)c(C(=O)N2C3CCC2CNC3)cc(-c2nc(-c3ccc(Cl)cc3)cs2)c1=O`: the IC50 in series [1] worked out at 47 nM; in series [7] it was 62 nM. In series [2], the Papp turned out to be 99 ×10⁻⁶ cm/s. The solubility kinetic at 6 h in series [3] is < 1 µg/mL. Moreover, the t1/2 in series [4] stood at 9 min. Further, the Activity in series [5] is 32%; in series [6], 18%.
In the case of `CCc1cccc(CC)c1-n1c(CC2CCNC2)c(C(=O)N2CCNCC2)cc(-c2nc(-c3ccc(Cl)cc3)cs2)c1=O` (stereo not given), the inhibition in series [8] was 52%; in series [9], 81%. For the same compound, the Papp in series [2] is 24 ×10⁻⁶ cm/s. Moreover, the solubility kinetic at 6 h in [3] is < 1 µg/mL. Moreover, the t1/2 in series [4] is 7 min. Moreover, the IC50 in series [7] was found to be 10000 nM.
As for `CCc1cccc(CC)c1-n1c(C=C(C)C)c(C(=O)N2CCNC(=O)C2)cc(-c2nc(-c3ccc(Cl)cc3)cs2)c1=O`, the IC50 in [1] was determined as 39 nM; in [7] it was 35 nM. Further, in series [2], the Papp came to 275 ×10⁻⁶ cm/s. Also, in series [3], the solubility kinetic at 6 h was < 1 µg/mL. Also, in series [4], the t1/2 is reported as 2 min. Besides, the Activity was determined as 23% in [5] and 13% in series [6].
Turning to `COc1ccc(C(=O)O)cc1-n1c2c(cc(-c3nc(-c4ccc(Cl)cc4)cs3)c1=O)C(=O)CC(C)(C)C2`, the inhibition in series [8] came out at 86%; in series [9] it was 108%. Besides, the results for the concentration for half-maximal inhibition (IC50) in series [1] and in series [7] were 14000 nM and 12000 nM, respectively.
As for `CCc1cccc(CC)c1-n1c(C=C(C)C)c(C(=O)N2C[C@H]3CC[C@@H](C2)N3)cc(-c2nc(-c3ccc(Cl)cc3)cs2)c1=O`, the IC50 in [1] is 60 nM; in series [7], 94 nM. Further, the Papp in [2] was found to be 89 ×10⁻⁶ cm/s. In series [3], the solubility kinetic at 6 h was < 1 µg/mL. Further, the t1/2 in series [4] is > 30 min. The Activity amounted to 11% in [5] and 10% in series [6].
With `COc1ccc(OC)c(-n2c3c(cc(-c4nc(-c5ccc(Cl)cc5)cs4)c2=O)C=CC(C)(C)C3)c1`, the values for the inhibition in [8] and in series [9] were 76% and 96%, respectively. For the same compound, the values for the IC50 in series [1] and in series [7] were 1700 nM and 3000 nM, respectively.
The matching figures for `CCc1cccc(CC)c1-n1c(CCOC)c(C(=O)N2CCNCC2)cc(-c2nc(-c3ccc(Cl)cc3)cs2)c1=O`: 92%, 102%, 340 nM and 140 nM.
In the same order, the values of `CCc1cccc(CC)c1-n1c(C)c(C(=O)N2CCOCC2)cc(-c2nc(-c3ccc(Cl)cc3)cs2)c1=O` are 71%, 82%, 4100 nM and 4200 nM.
In the same order, the values of `CCc1cccc(CC)c1-n1c(C(C)C)c(C(=O)N2CCNCC2)cc(-c2nc(-c3ccc(Cl)cc3)cs2)c1=O` are 92%, 102%, 390 nM and 420 nM.
On to `CCOc1cccc(OCC)c1-n1c2c(cc(-c3nc(-c4ccc(Cl)cc4)cs3)c1=O)C(=O)CC(C)(C)C2`, for which the inhibition in [8] is 86%; in series [9], 76%. The figures for the IC50 in series [1] and in series [7] were 160 nM and 390 nM, respectively.
Consider `CCc1ccc(OC)cc1-n1c(C=C(C)C)c(C(=O)N2CCNCC2)cc(-c2nc(-c3ccc(Cl)cc3)cs2)c1=O`, for which the IC50 in series [1] turned out to be 75 nM; in series [7], 114 nM. Further, the Papp in series [2] amounted to 549 ×10⁻⁶ cm/s. For the same compound, the solubility kinetic at 6 h in series [3] is < 1 µg/mL. Further, in series [4], the t1/2 was > 30 min. In addition, the Activity in series [5] stood at 40%; in series [6], 19%.
Turning to `CCc1cccc(CC)c1-n1c(CC2CCOCC2)c(C(=O)N2CCNCC2)cc(-c2nc(-c3ccc(Cl)cc3)cs2)c1=O`, the values for the inhibition in series [8] and in series [9] were 79% and 93%, respectively. In addition, the figures for the IC50 in series [1] and in series [7] were 980 nM and 1100 nM, respectively.
Consider `CCc1cccc(CC)c1-n1c(C)c(C(=O)NCCN)cc(-c2nc(-c3ccc(Cl)cc3)cs2)c1=O`, for which the inhibition in series [8] turned out to be 89%; in series [9], 97%. Also, the IC50 in series [1] is 2000 nM; in series [7] it was 380 nM.
With `CCCc1c(C(=O)N2CCNCC2)cc(-c2nc(-c3ccc(Cl)cc3)cs2)c(=O)n1-c1c(CC)cccc1CC`, the inhibition in series [8] was determined as 82%; in series [9] it was 97%. In addition, the IC50 in series [1] amounted to 100 nM; in series [7], 75 nM. Besides, the Papp in series [2] amounted to 134 ×10⁻⁶ cm/s. Further, the solubility kinetic at 6 h in [3] is < 1 µg/mL. Besides, the t1/2 in series [4] amounted to 27 min.
For `CCc1cccc(CC)c1-n1c(C=C(C)C)c(C(=O)N2CCNCC2)cc(-c2nc(-c3ccc(Cl)cc3)cs2)c1=O`, the values for the inhibition in series [8] and in [9] were 97% and 101%, respectively. Also, the IC50 amounted to 58 nM in series [1] and 44 nM in series [7]. In [2], the Papp turned out to be 225 ×10⁻⁶ cm/s. Besides, the solubility kinetic at 6 h in series [3] was < 1 µg/mL. Also, the t1/2 in series [4] was 14 min. For the same compound, the values for the Activity in [5] and in [6] were 13% and 16%, respectively.
For `CCc1ccccc1-n1c2c(cc(-c3nc(-c4ccc(Cl)cc4)cs3)c1=O)C(=O)CC(C)(C)C2`, the inhibition in series [8] was 83%; in series [9] it was 91%. The IC50 in series [1] was 870 nM; in [7], 2000 nM.
On to `CCc1cccc(CC)c1-n1c(C=C(C)C)c(C(=O)N2CCNC(C(=O)O)C2)cc(-c2nc(-c3ccc(Cl)cc3)cs2)c1=O` (stereo not given), for which the figures for the IC50 in series [1] and in series [7] were 64 nM and 55 nM, respectively. Further, the Papp in series [2] was < 1 ×10⁻⁶ cm/s. For the same compound, the solubility kinetic at 6 h in series [3] came out at 16 µg/mL (≈ 25.3 µM). The t1/2 in [4] worked out at 23 min. Also, the figures for the Activity in [5] and in series [6] were 29% and 10%, respectively.
With `CCc1cccc(CC)c1-n1c(CC(C)C)c(C(=O)N2CCNCC2)cc(-c2nc(-c3ccc(Cl)cc3)cs2)c1=O`, the inhibition in series [8] came to 83%; in series [9], 98%. Also, the IC50 amounted to 120 nM in series [1] and 110 nM in series [7]. Also, the Papp in series [2] was determined as 16 ×10⁻⁶ cm/s. Further, the solubility kinetic at 6 h in series [3] is < 1 µg/mL. In series [4], the t1/2 was 17 min. Moreover, the Activity was determined as 33% in series [5] and 12% in series [6].
`CC(C)Oc1ccccc1-n1c2c(cc(-c3nc(-c4ccc(Cl)cc4)cs3)c1=O)C(=O)CC(C)(C)C2`: the inhibition worked out at 77% in series [8] and 80% in series [9]. For the same compound, the IC50 in [1] turned out to be 470 nM; in series [7], 1100 nM.
The matching figures for `CCc1cccc(C)c1-n1c2c(cc(-c3nc(-c4ccc(Cl)cc4)cs3)c1=O)C(=O)CC(C)(C)C2`: 86%, 89%, 500 nM and 790 nM.
